Experimental findings from ChEMBL document CHEMBL2331329, “Synthesis and biological evaluation of 2-(alkoxycarbonyl)-3-anilinobenzo[b]thiophenes and thieno[2,3-b]pyridines as new potent anticancer agents” (J Med Chem, 2013) are described below.

The test system of assay [1] is HT-29. Nature of the assay: Cytotoxicity against human HT-29 cells after 72 hrs by MTT assay. The following applies: HT-29, 72 h. Format: functional, cell-based.
Assay [2] is described as follows: Cytotoxicity against human SEM cells after 72 hrs by MTT assay. The format is functional, cell-based. The procedure, abridged: (§1)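 Cells plated at 8 × 10^3 per well, 18 h at 37 °C, 5% CO2, then fresh medium with graded compound concentrations (DMSO ≤0.25%) for 72 h. Jurkat, SEM, HL-60 grown in RPMI-1640; A549, HeLa, HT-29, MCF-7 in DMEM; 10% FBS with penicillin/streptomycin. MTT viability read-out; IC50 vs 0.25% DMSO controls; mean ± SE of at least three independent experiments.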

Assay [3] has as its system MCF7. Nature of the assay: Cytotoxicity against human MCF7 cells after 72 hrs by MTT assay. Format: functional, cell-based. The conditions noted are these: MCF7, 72 h. (Formazan colour is commonly taken as a measure of viable cells.)
Assay [4] concerns Jurkat. Nature of the assay: Cytotoxicity against human Jurkat cells after 72 hrs by MTT assay. Format: functional, cell-based. The procedure, abridged: as §1
The test system of assay [5] is HL-60. As to the kind of experiment: Cytotoxicity against human HL60 cells after 72 hrs by MTT assay. The format is functional, cell-based. The following applies: HL-60, 72 h.
Assay [6] has as its system HeLa. Nature of the assay: Cytotoxicity against human HeLa cells after 72 hrs by MTT assay. Format: functional, cell-based.
The test system of assay [7] is A549. Nature of the assay: Cytotoxicity against human A549 cells after 72 hrs by MTT assay. The following applies: A549, 72 h. Format: functional, cell-based.
A short description of assay [8]: Cytotoxicity against human A549-T12 cells after 72 hrs by MTT assay. Format: functional, cell-based. The following applies: A549, 72 h. Put shortly:
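Mean ± SE of at least three independent experiments. Resistance ratio = IC50 in resistant line/IC50 in nonresistant line.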

For assay [9], the species on record is Bos taurus. As to the kind of experiment: Displacement of [3H]colchicine from bovine brain tubulin at 1 uM after 20 mins by turbidimetric analysis. A general note: In a radioligand displacement assay an active substance lowers the binding of a labelled ligand.
For assay [10], the species on record is Bos taurus. Nature of the assay: Displacement of [3H]colchicine from bovine brain tubulin at 5 uM after 20 mins by turbidimetric analysis.
Assay [11] is described as follows: Inhibition of bovine brain tubulin polymerization after 20 mins by turbidimetric analysis. Details: species or system Bos taurus. The procedure, abridged: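 Bovine brain tubulin (10 μM) preincubated with varying compound concentrations in glutamate buffer at 30 °C, chilled to 0 °C, 0.4 mM GTP added, then warmed to 30 °C in a recording spectrophotometer.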

Assay [12] concerns LoVo. As to the kind of experiment: Resistance index, ratio of IC50 for human LoVo/DX cells to IC50 for human LoVo cells. Format: functional. Put shortly: (§2)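 MTT viability test: 8 × 10^3 cells per well settled 18 h at 37 °C, 5% CO2, then given fresh medium with compound (from 10 mM DMSO stocks, final DMSO ≤0.25%) for 72 h. […] CEMVbl-100 is a vinblastine-selected P-gp line; LoVoDoxo is grown in Ham's F12 with 0.1 μg/mL doxorubicin. Resistance index = resistant IC50/parental IC50.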

Assay [13] can be described thus: Cytotoxicity against human LoVo/DX cells after 72 hrs by MTT assay. The format is functional, cell-based. Put shortly: as §2
Assay [14] concerns LoVo. As to the kind of experiment: Cytotoxicity against human LoVo cells after 72 hrs by MTT assay. Format: functional, cell-based. The procedure, abridged: as §2
Assay [15] concerns CCRF-CEM. As to the kind of experiment: Resistance index, ratio of IC50 for human CEM/VBL100 cells to IC50 for human CEM cells. Format: functional. Put shortly:
as §2

A short description of assay [16]: Cytotoxicity against human CEM/VBL100 cells after 72 hrs by MTT assay. Format: functional, cell-based. The conditions noted are these: CEM/VBL100, 72 h. Put shortly: as §2
For assay [17], the system named is CCRF-CEM. Nature of the assay: Cytotoxicity against human CEM cells after 72 hrs by MTT assay. Format: functional, cell-based. The procedure, abridged: as §2
The nature of assay [18]: Antitumor activity against mouse BNL 1ME A.7R.1 cells xenografted in Balb/c mouse assessed as reduction in tumor growth at 5 mg/kg, ip QD for 7 days. Format: functional. More on the design: scale not given: the % may be the effect or the level left. The conditions noted are these: route intraperitoneal. Put shortly:
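Male Balb/c mice, 8 weeks old, given 10^7 syngeneic BNL 1ME A.7R.1 hepatoma cells subcutaneously in the dorsal region in 200 μL PBS. Randomised to groups of five. Dosed intraperitoneally once daily for 7 days at 5 mg/kg in 0.9% NaCl with 5% PEG 400 and 0.5% Tween 80, against vehicle and CA-4P. Tumours measured daily by caliper, V = AB2/2; body weight recorded. Mean ± SEM.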

Usually IC50 stands for the midpoint of a concentration-inhibition curve. In the case of `COC(=O)c1sc2ccc(C)cc2c1Nc1cc(OC)c(OC)c(OC)c1`, the half-maximal inhibitory concentration (IC50) in assay [1] came out at 299 nM; in [2], 185 nM; in [3], 540 nM; in [4], 727 nM; in [5], 4720 nM; in [6] it was 398 nM. Further, the concentration for half-maximal inhibition (IC50) in assay [7] worked out at 2810 nM.

In assay [2], `COc1ccc(/C=C\c2cc(OC)c(OC)c(OC)c2)cc1O` [COMBRETASTATIN A4] registered an IC50 of 5 nM.

In the case of `CC(=O)O[C@H]1C(=O)[C@@]2(C)[C@H]([C@H](OC(=O)c3ccccc3)[C@]3(O)C[C@H](OC(=O)[C@H](O)[C@@H](NC(=O)c4ccccc4)c4ccccc4)C(C)=C1C3(C)C)[C@]1(OC(C)=O)CO[C@@H]1C[C@@H]2O` [PACLITAXEL], in [8], the IC50 was 92.3 nM.

As a reminder, the inhibition is the relative decrease from the control value, in per cent. Consider `COC(=O)c1sc2cc(C)ccc2c1Nc1cc(OC)c(OC)c(OC)c1`, for which the inhibition is 71% in assay [9] and 95% in [10]. For the same molecule, the IC50 stood at 1200 nM in assay [11]; 1.9 nM in assay [1]; 0.7 nM in [2]; 1.2 nM in assay [3]; 0.6 nM in [4]; 20.5 nM in assay [5]. Further, the IC50 is 0.31 nM in assay [6] and 10.8 nM in assay [7].

With `CCOC(=O)c1sc2ccccc2c1Nc1cc(OC)c(OC)c(OC)c1`, the IC50 in assay [1] was determined as 1610 nM; in assay [2] it was 1900 nM; in [3] it was 6390 nM; in assay [4], 3020 nM; in assay [5], 5490 nM; in assay [6], 3100 nM. In [7], this molecule yielded an IC50 of 8530 nM.

As to `COC(=O)c1sc2cccc(C)c2c1Nc1cc(OC)c(OC)c(OC)c1`, the IC50 stood at 1020 nM in assay [1]; 2500 nM in assay [2]; 8190 nM in assay [3]; 6710 nM in assay [4]; 3380 nM in [5]; 1300 nM in [6]. Besides, the IC50 in assay [7] is 4580 nM.

`CCOC(=O)c1sc2cccc(C)c2c1Nc1cc(OC)c(OC)c(OC)c1`: the IC50 turned out to be 3610 nM in assay [1]; 1930 nM in assay [2]; 4150 nM in assay [3]; 5670 nM in assay [4]; 7380 nM in assay [5]; 2520 nM in assay [6]. The molecule further gave an IC50 in assay [7] of 6250 nM.

Consider `CCOC(=O)c1sc2ncccc2c1Nc1cc(OC)c(OC)c(OC)c1`, for which the IC50 in assay [1] was 2260 nM; in assay [2], 1850 nM; in assay [3], 5280 nM; in assay [4], 8450 nM; in assay [5], 6100 nM; in assay [6], 2100 nM. For the same molecule, half-maximal inhibition in assay [7] (IC50) was put at 7160 nM.

With `COC(=O)c1sc2c(C)cccc2c1Nc1cc(OC)c(OC)c(OC)c1`, the IC50 was 552 nM in assay [1]; 1630 nM in assay [2]; 4550 nM in assay [3]; 4270 nM in assay [5]; 1730 nM in assay [6]; 3930 nM in assay [7].

`COC(=O)c1sc2ncccc2c1Nc1cc(OC)c(OC)c(OC)c1`: the IC50 is 542 nM in assay [1]; 348 nM in assay [2]; 2640 nM in assay [3]; 1110 nM in assay [4]; 2920 nM in assay [5]; 3850 nM in [7].

As to `COc1cccc2c1C(=O)c1c(O)c3c(c(O)c1C2=O)C[C@@](O)(C(=O)CO)C[C@@H]3O[C@H]1C[C@H](N)[C@H](O)[C@H](C)O1` [DOXORUBICIN], the “Ratio IC50” value in [12] was determined as 118. The IC50 amounted to 11300 nM in assay [13] and 95.6 nM in [14].

For `CCOC(=O)c1sc2cc(OC)ccc2c1Nc1cc(OC)c(OC)c(OC)c1`, the inhibition was found to be 77% in [9] and 94% in assay [10]. For the same molecule, the IC50 in assay [11] is 810 nM; in [2] it was 10.2 nM; in assay [3], 5.6 nM; in [4] it was 3.3 nM; in assay [5] it was 31.6 nM; in assay [6], 0.56 nM. The molecule further gave an IC50 in [7] of 8.9 nM.

Turning to `CCOC(=O)c1sc2cc(C)ccc2c1Nc1cc(OC)c(OC)c(OC)c1`, the inhibition was found to be 58% in assay [9] and 89% in assay [10]. The IC50 in assay [11] was determined as 1100 nM; in assay [1], 6 nM; in assay [2], 1.5 nM; in assay [3], 9 nM; in [4], 0.4 nM; in assay [5], 3.9 nM. Also, the IC50 in [6] is 0.38 nM; in assay [7], 7.2 nM.

`CC[C@]1(O)C[C@@H]2CN(CCc3c([nH]c4ccccc34)[C@@](C(=O)OC)(c3cc4c(cc3OC)N(C)[C@H]3[C@@](O)(C(=O)OC)[C@H](OC(C)=O)[C@]5(CC)C=CCN6CC[C@]43[C@@H]65)C2)C1` [VINBLASTINE]: in [15], the “Ratio IC50” value was found to be 105. The IC50 in [16] was found to be 211 nM; in assay [17], 2 nM.

Regarding `COC(=O)c1sc2ccccc2c1Nc1cc(OC)c(OC)c(OC)c1`, the IC50 is 299 nM in assay [1]; 179 nM in assay [2]; 795 nM in assay [3]; 490 nM in assay [4]; 1540 nM in assay [5]; 427 nM in [6]. In assay [7], this molecule gave an IC50 of 2850 nM.

Turning to `COc1ccc(/C=C\c2cc(OC)c(OC)c(OC)c2)cc1OP(=O)([O-])[O-].[Na+].[Na+]` [FOSBRETABULIN DISODIUM], the Activity in assay [18] is 44.5%.

As to `COC(=O)c1sc2c(OC)cccc2c1Nc1cc(OC)c(OC)c(OC)c1`, the inhibition in assay [9] was 54%; in [10], 76%. In addition, the IC50 turned out to be 760 nM in assay [11]; 14.9 nM in [1]; 2.3 nM in [2]; 95 nM in [3]; 56.5 nM in assay [4]; 25.6 nM in assay [5]. The IC50 was found to be 3.5 nM in [6] and 33 nM in [7].
